# Experimental data as given in article PMC12462367 (RSC Advances, 2025).
# Tests used:
# S. aureus ATCC 29213 [1] = test: MIC, broth microdilution; format: cell-based; conditions: Staphylococcus aureus, ATCC29213, read-out: Minimum inhibitory concentration (MIC), S. aureus ATCC 29213
# Summary of the method: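 Broth microdilution following CLSI guidelines. Strain grown in Mueller–Hinton broth with shaking at 37 °C for about 5 h, then diluted to ~10^5 CFU mL−1 in wells. Test compound serially diluted over 0.05–256 μg mL−1, and plates incubated 37 °C for 18 h. MIC taken as the lowest concentration with no visible growth. Run in triplicate.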
# S. aureus MRSA2 = test: MIC, broth microdilution; format: cell-based, Staphylococcus aureus; conditions: for MIC: Staphylococcus aureus, MRSA2, read-out: Minimum inhibitory concentration (MIC), S. aureus MRSA2
# Summary of the method: (§1)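 Broth microdilution per CLSI. Strains were grown in Mueller–Hinton broth on a shaker at 37 °C for about 5 h, then diluted to ~10^5 CFU mL−1. Test compound was serially diluted (0.05–256 μg mL−1), and plates were incubated at 37 °C for 18 h. MIC is the lowest concentration with no visible growth. Run in triplicate.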
# [2] = test system: L. monocytogenes CICC21662; test: MIC, broth microdilution; format: cell-based
# Summary of the method: as §1
# [3] = test system: IL-1β in LPS-stimulated RAW 264.7 macrophages; test: IL-1β production, LPS-stimulated macrophages; format: cell-based; conditions: Mus musculus, RAW264.7, read-out: inhibition of IL-1β production
# Summary of the method: (§2)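 RAW 264.7 cells (5 × 10^4 per well) were allowed to adhere overnight in DMEM with 10% FBS. Cells were pretreated with test compound for 2 h, then stimulated with LPS (e.g., 100 ng mL−1) for 24 h at 37 °C, 5% CO2. IL-6 and IL-1β in culture supernatants were measured by ELISA. Vehicle controls (e.g., 0.1% DMSO); ≥3 biological replicates.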
# S. aureus ATCC 29213 [4] = test: Membrane potential assay; format: cell-based, Staphylococcus aureus
# Summary of the method: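 S. aureus ATCC 29213 was grown overnight, brought to log phase (OD600 = 0.4), pelleted and resuspended in PBS at 10^6–10^7 CFU mL−1. Cells were exposed to test compound or 10 μM CCCP (depolarization control) for 15 min at room temperature in the dark. DiOC2(3) (BacLight kit) was then added for 30 min under the same conditions; red/green fluorescence ratio recorded. Triplicate.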
# S. aureus ATCC 29213 [5] = test: Drug resistance study; format: cell-based, Staphylococcus aureus; conditions: sub-MIC passage 28 days
# Cytotoxicity assay [6] = format: cell-based; conditions: human, HK-2 cells
# E. coli ATCC 25922 = test: MIC, broth microdilution; format: cell-based, Escherichia coli; conditions: 16–24 h
# Summary of the method: as §1
# S. aureus LN38 = test: MIC, broth microdilution; format: cell-based, Staphylococcus aureus
# Summary of the method: as §1
# S. aureus MRSA2 biofilm = test: Biofilm formation inhibition; format: cell-based, Staphylococcus aureus; conditions: 64 μg mL^−1 (8 × MIC)
# Summary of the method: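 S. aureus MRSA2 was diluted 1:100 in TSB with 1% (w/v) glucose and incubated with test compound (256–2 μg mL−1) for 24 h at 37 °C; DMSO-matched controls. Wells were rinsed with PBS three times, air-dried, stained with 0.1% crystal violet for 15 min, destained with 95% ethanol and read at 595 nm. Inhibition % = (ODcontrol − ODsample)/ODcontrol × 100. Triplicate.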
# [7] = test system: TNF-α in LPS-stimulated RAW 264.7 macrophages; test: TNF-α release, LPS-stimulated macrophages; format: cell-based
# B. cereus CMCC63303 = test: MIC, broth microdilution; format: cell-based
# Summary of the method: as §1
# rabbit red blood cells = test: Hemolysis assay; format: cell-based
# Summary of the method: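 Test compound in PBS was mixed 1:1 with 4% defibrinated rabbit erythrocytes in PBS (final 2–256 μg mL−1) at 37 °C. Cells were pelleted (1000×g, 5 min) and supernatant absorbance read at 490 nm. Hemolysis % = (sample − PBS)/(Triton − PBS), with 1% Triton X-100 as positive and sterile PBS as negative reference. Triplicate.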
# [8] = test system: IL-6 in LPS-stimulated RAW 264.7 macrophages; test: IL-6 secretion, LPS-stimulated macrophages; format: cell-based; conditions: Mus musculus, RAW264.7, read-out: inhibition of IL-6 secretion
# Summary of the method: as §2
# B. subtilis ATCC6633 = test: MIC, broth microdilution; format: cell-based
# Summary of the method: as §1
# S. aureus ATCC 29213 [9] = test: DNA leakage; format: cell-based, Staphylococcus aureus; conditions: increasing concentrations (1 ×, 4 ×, 16 × MIC); 4 h
# Summary of the method: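 Cells were pelleted (12 000×g, 10 min, 4 °C) and the supernatant passed through a 0.22 μm filter. Extracellular DNA was measured as A260 by microvolume spectrophotometry. Vehicle controls; technical triplicates.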
# Cytotoxicity assay [10] = format: cell-based; conditions: human, LO2 cells
# S. aureus ATCC 29213 [11] = test: Membrane permeability assay; format: cell-based, Staphylococcus aureus; conditions: 4 × MIC (32 μg mL^−1); 2 hours
# [12] = test system: S. aureus MRSA2 mature biofilm; test: Mature biofilm eradication; format: cell-based, Staphylococcus aureus; conditions: 128 μg mL^−1 (16 × MIC), 24 hours treatment
# E. faecalis ATCC29212 = test: MIC, broth microdilution; format: cell-based
# Summary of the method: as §1
# S. aureus ATCC 29213 [13] = test: Time-killing kinetics; format: cell-based, Staphylococcus aureus
# S. aureus ATCC 29213 [14] = test: Protein leakage; format: cell-based, Staphylococcus aureus; conditions: increasing concentrations (1 ×, 4 ×, 16 × MIC); 4 h
# Summary of the method: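 After centrifugation (12 000×g, 10 min, 4 °C) and 0.22 μm filtration, supernatant protein was determined by BCA assay at 562 nm. Vehicle controls; technical triplicates.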
# [15] = test system: NO in LPS-stimulated RAW 264.7 macrophages; test: Nitric oxide production, LPS-stimulated macrophages; format: cell-based; conditions: 128 μg mL^−1
# Summary of the method: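 Murine RAW 264.7 macrophages (5 × 10^4 per well, DMEM with 10% FBS) were allowed to adhere overnight. Cells were pretreated with test compound for 2 h, then exposed to LPS (e.g., 100 ng mL−1) for 24 h at 37 °C under 5% CO2. Nitric oxide in culture supernatants was measured with a commercial detection kit. Vehicle controls (e.g., 0.1% DMSO); ≥3 biological replicates.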
# [16] = Plasma protein binding, equilibrium dialysis; format: in vitro ADME; conditions: Sprague-Dawley, rat
# Summary of the method: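 Equilibrium dialysis: bags holding 0.5 mL of blank Sprague–Dawley rat plasma were placed in 40 mL of PBS containing test compound at 30 μM. Incubation was 24 h at 37 °C with shaking at 100 rpm. Both compartments were assayed by HPLC. Binding % = (A − B)/A, where A is the total concentration inside the bag and B the free concentration in the dialysate. Nonspecific binding controls; triplicate.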
SMILES,MIC (S. aureus ATCC 29213 [1]),MIC (S. aureus MRSA2),activity against L. monocytogenes CICC21662 [2],activity against S. aureus LN38 (S. aureus LN38),activity against B. cereus CMCC63303 (B. cereus CMCC63303),activity against B. subtilis ATCC6633 (B. subtilis ATCC6633),activity against E. faecalis ATCC29212 (E. faecalis ATCC29212),also measured
"CCN(CC)c1ccc(C=NNC(=O)c2ccncc2)c(O)c1 [D2, N′-(4-(diethylamino)-2-hydroxybenzylidene)isonicotinohydrazide]",> 256 mg/L,> 256 mg/L,–,–,–,–,–,–
"CCN(CC)c1ccc(C=NNC(=O)c2ccc(C)cc2)c(O)c1 [D3, N′-(4-(diethylamino)-2-hydroxybenzylidene)-4-methylbenzohydrazide]",> 256 mg/L,> 256 mg/L,–,–,–,–,–,–
"CCN(CC)c1ccc(C=Nc2cc(C)c(Br)cn2)c(O)c1 [D10, 2-(((5-bromo-4-methylpyridin-2-yl)imino)methyl)-5-(diethylamino)phenol]",> 256 mg/L,> 256 mg/L,–,–,–,–,–,–
"CCN(CC)c1ccc(C=NNC(=O)c2ccccn2)c(O)c1 [D5, N′-(4-(diethylamino)-2-hydroxybenzylidene)picolinohydrazide]",–,8 mg/L,8,16,8,16,8,"inhibition at 128 µg/mL [3]: 39%; membrane depolarization (DiOC2(3) red/green fluorescence ratio) (S. aureus ATCC 29213 [4]): significant decrease; increase of MIC after serial passage (S. aureus ATCC 29213 [5]): 16 fold; viability at 24 h, 256 μg mL^−1 (Cytotoxicity assay [6]): > 85%; Minimum inhibitory concentration (MIC), E. coli ATCC 25922 (E. coli ATCC 25922): >256 mg/L; suppression of biofilm formation (S. aureus MRSA2 biofilm): > 95%; lowest concentration at which TNF-α suppression emerges ([7]; LPS-stimulated RAW 264.7): 8 µg/mL; inhibition at 128 µg/mL ([7]; Mus musculus, RAW264.7, read-out: inhibition of TNF-α release): 40%; hemolysis at 256 μg mL^−1 (rabbit red blood cells; 256 μg mL^−1): no significant hemolysis; hemolytic activity against rabbit RBCs (rabbit red blood cells; 2 to 256 μg mL^−1, 4% rabbit RBCs, 37 °C): no hemolytic activity; inhibition at 128 µg/mL [8]: 46%; leakage of DNA into culture medium (S. aureus ATCC 29213 [9]): dose-dependent efflux; viability at 24 h, 256 μg mL^−1 (Cytotoxicity assay [10]): > 85%; membrane permeabilization (PI uptake) (S. aureus ATCC 29213 [11]): near-complete PI uptake; clearance of mature biofilms [12]: > 95%; time to complete eradication of bacteria (S. aureus ATCC 29213 [13]; 8 × MIC): ≤ 10 h; eradication of bacterial colonies (S. aureus ATCC 29213 [13]; S. aureus ATCC 29213, 8 × MIC (64 μg mL^−1), within 10 hours): > 99.9%; leakage of proteins into culture medium (S. aureus ATCC 29213 [14]): dose-dependent efflux; reduction of nitric oxide (NO) synthesis [15]: 53%; fraction unbound at 24 h, 30 μM [16]: 0.134"
"CCN(CC)c1ccc(C=NNC(=O)c2ccccc2)c(O)c1 [D1, N′-(4-(diethylamino)-2-hydroxybenzylidene)benzohydrazide]",> 256 mg/L,> 256 mg/L,–,–,–,–,–,–
CN[C@H](CC(C)C)C(=O)N[C@H]1C(=O)N[C@@H](CC(N)=O)C(=O)N[C@H]2C(=O)N[C@H]3C(=O)N[C@H](C(=O)N[C@H](C(=O)O)c4cc(O)cc(O)c4-c4cc3ccc4O)[C@H](O)c3ccc(c(Cl)c3)Oc3cc2cc(c3O[C@@H]2O[C@H](CO)[C@@H](O)[C@H](O)[C@H]2O[C@H]2C[C@](C)(N)[C@H](O)[C@H](C)O2)Oc2ccc(cc2Cl)[C@H]1O [Vancomycin],1 mg/L,2 mg/L,1,1,1,1,2,–
"CCN(CC)c1ccc(C=O)c(O)c1 [C, 4-(diethylamino)-2-hydroxybenzaldehyde]",> 256 mg/L,> 256 mg/L,>256,>256,>256,>256,>256,"Minimum inhibitory concentration (MIC), S. aureus MRSA2 (S. aureus MRSA2; clinically isolated methicillin-resistant S. aureus MRSA2, 16–24 h): >256 mg/L"
"CCN(CC)c1ccc(C=Nc2cc(C)ccc2O)c(O)c1 [D9, 2-((4-(diethylamino)-2-hydroxybenzylidene)amino)-4-methylphenol]",> 256 mg/L,> 256 mg/L,–,–,–,–,–,–
